Source: ChEMBL document CHEMBL1137739, “Synthesis of chlorovinyl sulfones as structural analogs of chalcones and their antiplasmodial activities” (Eur J Med Chem, 2009)

Experiments:
Plasmodium berghei [1] = assay: Antimalarial activity as reduced parasitaemia at day 4 in Peter's assay against Plasmodium berghei ANKA infected in NIH mice (Mus musculus) at 25 mg/kg intraperitoneal dose 2 hrs post infection then daily for 4 days; format: functional; design: scale not given: the % may be the effect or the level left
In short: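 Chloroquine reference arm: NIH mice (18–23 g) were infected i.p. with 10^6 P. berghei-infected red cells and given 25 mg/kg once daily for 4 days, starting 2 h post-infection. Day-4 parasitemia was counted on Giemsa-stained smears, expressed relative to untreated controls, with survival recorded.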

Plasmodium falciparum [2] = assay: Antimalarial activity as inhibition of chloroquine-resistant Plasmodium falciparum mediated mice (Mus musculus) hemoglobin hydrolysis at 5 mM after 18 hrs; format: functional; design: scale not given: the % may be the effect or the level left
In short: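 Parasite extract was incubated with native mouse haemoglobin, GSH (10 mM as added) and 0.2 M acetate buffer pH 5.4, with inhibitors added in DMSO, at 37 °C for 18 h. Reactions were stopped with reducing sample buffer and run on SDS-PAGE. Digestion was scored by densitometry of the 14 kDa globin band against a DMSO control, as intensity/mm2 ± SD.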

Plasmodium berghei [3] = assay: Antimalarial activity as survival at day 4 in Peter's assay against Plasmodium berghei ANKA infected NIH mice (Mus musculus) at 25 mg/kg intraperitoneal dose 2 hrs post infection then daily for 4 days; format: functional
In short: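 NIH mice (18–23 g) were infected i.p. with 10^6 P. berghei-infected erythrocytes. Dosing started 2 h later, i.p. once daily for 4 days, with compounds at 20 mg/kg and chloroquine at 25 mg/kg, from 0.1 M DMSO stocks diluted in 2% saline–Tween 20. Day-4 parasitaemia was read from Giemsa smears as % of untreated control, and survival as % of mice. Analysis used one-way ANOVA and t-tests.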

[4] = target: T1, Histidine-rich protein PFHRP-II (Plasmodium falciparum) (UniProt P05227); assay: Inhibition of acetate buffer-induced hemozoin formation at 1.25 to 25 mM/well after 48 hrs; format: functional; design: scale not given: the % may be the effect or the level left
T1 sequence (whole entry): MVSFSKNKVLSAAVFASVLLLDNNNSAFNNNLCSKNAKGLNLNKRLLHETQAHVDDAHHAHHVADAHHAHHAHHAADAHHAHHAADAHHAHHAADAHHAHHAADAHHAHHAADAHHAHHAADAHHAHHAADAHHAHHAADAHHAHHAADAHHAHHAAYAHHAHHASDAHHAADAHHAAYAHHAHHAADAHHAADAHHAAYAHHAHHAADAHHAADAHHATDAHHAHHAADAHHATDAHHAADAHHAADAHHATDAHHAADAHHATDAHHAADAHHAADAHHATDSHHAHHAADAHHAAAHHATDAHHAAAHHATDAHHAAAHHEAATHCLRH
In short: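 Hemin chloride solution (4 mM, in DMSO) was mixed in triplicate with compounds in DMSO at final 1.25–25 per well. Controls were water or DMSO. Reaction was started with 0.2 M acetate buffer pH 4.4 and run at 37 °C for 48 h. Pellets were centrifuged, washed twice with DMSO, dissolved in 0.2 N NaOH, diluted 1:2 in 0.1 N NaOH, and absorbance read at 405 nm.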

Plasmodium falciparum [5] = assay: Antimalarial activity as parasite development after 48 hrs against chloroquine-sensitive Plasmodium falciparum W2 by FACS analysis; format: functional, organism-based; conditions: W2, 48 h, in the assay text read “chloroquine-resistant” for “chloroquine-sensitive”
In short: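 Sorbitol-synchronized ring-stage P. falciparum W2, started at 0.1% parasitemia, grown in RPMI-1640 with 10% human serum under 3% O2/6% CO2/91% N2. Inhibitors were added from 1000× DMSO stocks for 48 h with no medium change. Cells were fixed in 1% formaldehyde/PBS pH 7.4 for 48 h at room temperature, then stained with 1 nM YOYO in 0.1% Triton X-100/PBS. Nucleated erythrocytes were counted by flow cytometry. IC50 came from nonlinear fits of % control parasitemia against concentration, duplicate experiments.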

Plasmodium berghei [6] = assay: Antimalarial activity as survival in Peter's assay at day 4 against Plasmodium berghei ANKA infected in NIH mice (Mus musculus) at 20 mg/kg intraperitoneal dose 2 hrs post infection then daily over 4 days
Plasmodium berghei [7] = assay: Antimalarial activity as reduced parasitaemia at day 4 in Peter's assay against Plasmodium berghei ANKA infected in NIH mice (Mus musculus) at 20 mg/kg intraperitoneal dose 2 hrs post infection then daily over 4 days; format: functional; design: scale not given: the % may be the effect or the level left
In short: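 NIH mice (18–23 g) were infected i.p. with 10^6 P. berghei-infected red cells. Compound was dissolved in DMSO (0.1 M), diluted in 2% saline–Tween 20, and given at 20 mg/kg i.p. once daily for 4 days, starting 2 h after infection. Day-4 parasitemia was read from Giemsa-stained smears as % of untreated controls. Survival was also recorded. Analysis used one-way ANOVA and t-tests.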

| SMILES | Activity (Plasmodium berghei [1]) [%] | Activity (Plasmodium falciparum [2]) [%] | Activity (Plasmodium berghei [3]) [days] | Activity [4] [%] | IC50 (Plasmodium falciparum [5]) [nM] | Activity (Plasmodium berghei [6]) [%] | Activity (Plasmodium berghei [7]) [%] |
| --- | --- | --- | --- | --- | --- | --- | --- |
| CCN(CC)CCCC(C)Nc1ccnc2cc(Cl)ccc12 (stereo not drawn) [CHLOROQUINE] | 3 | 26.92 | 30 | 84.2 | – | – | – |
| O=S(=O)(/C(Cl)=C/c1ccc(Cl)cc1)c1ccccc1 | – | 74.92 | – | < 5 | 83 | – | – |
| CC(C)CC(=O)N[C@H](C(=O)N[C@H](C(=O)N[C@@H](CC(C)C)[C@@H](O)CC(=O)N[C@@H](C)C(=O)N[C@@H](CC(C)C)[C@@H](O)CC(=O)O)C(C)C)C(C)C [PEPSTATIN] | – | 93.77 | – | – | – | – | – |
| COc1cc(OC)c(/C=C(\Cl)S(=O)(=O)c2ccccc2)c(OC)c1 | – | <5 | – | < 5 | 10000 | – | – |
| O=S(=O)(/C(Cl)=C/c1ccc(Cl)c(Cl)c1)c1ccccc1 | – | 95.04 | – | < 5 | 59 | 50 | 13.4 |
| CC(=O)N[C@@H](CC(C)C)C(=O)N[C@@H](CC(C)C)C(=O)N[C@H](C=O)CCCNC(=N)N [LEUPEPTIN] | – | 89.75 | – | – | – | – | – |
| COc1ccc(/C=C(\Cl)S(=O)(=O)c2ccccc2)cc1 | – | <5 | – | < 5 | 470 | – | – |
| O=S(=O)(/C(Cl)=C/c1ccc(F)cc1)c1ccccc1 | – | 52.72 | – | < 5 | > 10000 | – | – |
| COc1cc(OC)c(OC)cc1/C=C(\Cl)S(=O)(=O)c1ccccc1 | – | 11.07 | – | < 5 | > 10000 | – | – |
| O=S(=O)(/C(Cl)=C/c1ccc2c(c1)OCO2)c1ccccc1 | – | 37.34 | – | < 5 | 53 | – | – |
| O=S(=O)(/C(Cl)=C/c1ccccc1)c1ccccc1 | – | 59.33 | – | < 5 | > 10000 | – | – |
| O=S(=O)(/C(Cl)=C/c1cc2ccccc2nc1Cl)c1ccccc1 | – | 28.49 | – | < 5 | 25 | – | – |
| COc1cc(/C=C(\Cl)S(=O)(=O)c2ccccc2)cc(OC)c1OC | – | <5 | – | < 5 | 10000 | – | – |
| O=S(=O)(/C(Cl)=C/c1ccc(Cl)cc1Cl)c1ccccc1 | – | 75.3 | – | < 5 | 960 | – | – |
| O=S(=O)(/C(Cl)=C/c1ccccc1Cl)c1ccccc1 | – | 65.81 | – | < 5 | > 10000 | – | – |
| N#Cc1ccc(/C=C(\Cl)S(=O)(=O)c2ccccc2)cc1 | – | 44.73 | – | < 5 | > 10000 | – | – |
| O=S(=O)(/C(Cl)=C/c1ccc2ccccc2c1)c1ccccc1 | – | 84.59 | – | < 5 | 58 | 72 | 6.25 |
| O=S(=O)(/C(Cl)=C/c1cccc2ccccc12)c1ccccc1 | – | 76.69 | – | < 5 | 75 | – | – |
| O=[N+]([O-])c1ccc(/C=C(\Cl)S(=O)(=O)c2ccccc2)cc1 | – | 79.19 | – | < 5 | 73 | – | – |
